Where “and” joins values, the source holds several entries; their conditions need not be identical. Equal values may be shown once.
Key:
Format in all cases: functional, Mus musculus
B16-F10 [1] = test: Effect of 100 uM on B16-F10 melanoma cells (experiment 1)
In short: (§1)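 B16-F10 cells, cultured in vitro for no more than 10 passages, were exposed for 24 h to drug made up as a 1000 μM Me₂SO stock and diluted in medium. Controls were Me₂SO or saline. Cells were scraped, washed and set at 5 × 10⁵/mL in Hanks BSS, and 0.2 mL was given iv by tail vein to male C57Bl/6J mice aged 6–8 weeks. Black lung nodules were counted at 14 days, mean ± SD, ANOVA/Newman–Keuls.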

B16-F10 [2] = test: Effect of 2 uM on B16-F10 melanoma cells (experiment 1); in short: as §1
B16-F10 [3] = test: Effect of 20 uM on B16-F10 melanoma cells (experiment 1); in short: as §1
B16-F10 [4] = test: Effect of 100 uM on B16-F10 melanoma cells (experiment 2); in short: as §1
B16-F10 [5] = test: Effect of 20 uM on B16-F10 melanoma cells (experiment 2); in short: as §1
B16-F10 [6] = test: Effect of 2 uM on B16-F10 melanoma cells (experiment 2); in short: as §1

Compound: CCOC(=O)COC(=O)[C@H]1[C@@H](C(N)=O)N(CC(=O)OCC)CCN1CC(=O)OCC
- Mean no. of lung colonies (B16-F10 [1]): 37.1
- Mean no. of lung colonies (B16-F10 [2]): 33.2
- Mean no. of lung colonies (B16-F10 [3]): 43.4

Compound: O=C1CN2CCN3CC(=O)NC(=O)[C@H]3C2C(=O)N1 (some centres not stated)
- Mean no. of lung colonies (B16-F10 [4]): 118.9
- Mean no. of lung colonies (B16-F10 [5]): 96.1
- Mean no. of lung colonies (B16-F10 [6]): 52.1

Compound: CCOC(=O)CN1CCN(CC(=O)OCC)[C@H]2C(=O)NC(=O)[C@H]21
- Mean no. of lung colonies (B16-F10 [1]): 142.5
- Mean no. of lung colonies (B16-F10 [2]): 159.7
- Mean no. of lung colonies (B16-F10 [3]): 160.7

Compound: O=C1CN2CCN3CC(=O)NC(=O)[C@@H]3C2C(=O)N1 (some centres not stated)
- Mean no. of lung colonies (B16-F10 [1]): 65.7
- Mean no. of lung colonies (B16-F10 [2]): 29.1
- Mean no. of lung colonies (B16-F10 [3]): 23.3
- Mean no. of lung colonies (B16-F10 [5]): 50.1 and 50.2
- Mean no. of lung colonies (B16-F10 [6]): 39.1

Compound: COC(=O)CN1CCN2CC(=O)NC(=O)[C@@H]2[C@@H]1C(N)=O
- Mean no. of lung colonies (B16-F10 [4]): 56.7
- Mean no. of lung colonies (B16-F10 [5]): 101.3
- Mean no. of lung colonies (B16-F10 [6]): 86.2
